Tests used:
Format in all cases: functional
Meloidogyne incognita [1] = experiment: Nematicidal activity against second-stage juvenile of Meloidogyne incognita (root-knot nematode) assessed as mortality at 25 degC at 1000 umol/L after 24 hr Rvb = 1.47 to 2.51%)
Meloidogyne incognita [2] = experiment: Nematicidal activity against second-stage juvenile of Meloidogyne incognita (root-knot nematode) assessed as mortality at 25 degC at 100 umol/L after 12 hr (reference value: 1.79 to 3.30%)
Meloidogyne incognita [3] = experiment: Nematicidal activity against Meloidogyne incognita (root-knot nematode) assessed as cumulative percentage of egg hatching at 25 degC at 100 umol/L on day 21 (SDW control = 44.87 +/- 3.93%)
Outline: (§1)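 Eggs (500 in 1 mL suspension) held on a 1 cm sieve of 35 μm pore, set in the center well of a 24-well plate. About 2 mL of fatty acid solution (final 100, 1000 or 2000 μmol/L) was added, reaching only the sieve bottom. The fatty acid was dissolved in acetone/Tween-80/DMSO medium and diluted with sterile distilled water. SDW and medium served as controls. One treatment per plate, six replicates, parafilm-sealed, 25 °C. Hatched J2s were counted and the solution renewed on days 3, 7, 14 and 21; values are cumulative % hatch as mean ± SE.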

Meloidogyne incognita [4] = experiment: Nematicidal activity against Meloidogyne incognita (root-knot nematode) assessed as cumulative percentage of egg hatching at 25 degC at 1000 umol/L on day 7 (SDW control = 12.63 +/- 3.84%); outline: as §1
Meloidogyne incognita [5] = experiment: Nematicidal activity against Meloidogyne incognita (root-knot nematode) assessed as cumulative percentage of egg hatching at 25 degC at 1000 umol/L on day 14 (SDW control = 35.77 +/- 4.48%); outline: as §1
Meloidogyne incognita [6] = experiment: Nematicidal activity against second-stage juvenile of Meloidogyne incognita (root-knot nematode) assessed as mortality at 25 degC at 2000 umol/L after 24 hr Rvb = 1.47 to 2.51%)
Meloidogyne incognita [7] = experiment: Nematicidal activity against Meloidogyne incognita (root-knot nematode) assessed as cumulative percentage of egg hatching at 25 degC at 2000 umol/L on day 7 (SDW control = 12.63 +/- 3.84%); outline: as §1
Meloidogyne incognita [8] = experiment: Nematicidal activity against Meloidogyne incognita (root-knot nematode) assessed as cumulative percentage of egg hatching at 25 degC at 1000 umol/L on day 21 (SDW control = 44.87 +/- 3.93%); outline: as §1
Meloidogyne incognita [9] = experiment: Nematicidal activity against Meloidogyne incognita (root-knot nematode) assessed as cumulative percentage of egg hatching at 25 degC at 2000 umol/L on day 21 (SDW control = 44.87 +/- 3.93%); outline: as §1
Meloidogyne incognita [10] = experiment: Nematicidal activity against Meloidogyne incognita (root-knot nematode) root-knot nematodes assessed as cumulative percentage of egg hatching at 25 degC at 100 umol/L on day 3 (SDW control = 0.57 +/- 0.37%); outline: as §1
Meloidogyne incognita [11] = experiment: Nematicidal activity against second-stage juvenile of Meloidogyne incognita (root-knot nematode) assessed as mortality at 25 degC at 100 umol/L after 24 hr (reference value: 1.47 to 2.51%)
Meloidogyne incognita [12] = experiment: Nematicidal activity against Meloidogyne incognita (root-knot nematode) assessed as cumulative percentage of egg hatching at 25 degC at 100 umol/L on day 14 (SDW control = 35.77 +/- 4.48%); outline: as §1
Meloidogyne incognita [13] = experiment: Nematicidal activity against Meloidogyne incognita (root-knot nematode) assessed as cumulative percentage of egg hatching at 25 degC at 100 umol/L on day 7 (SDW control = 12.63 +/- 3.84%); outline: as §1
Meloidogyne incognita [14] = experiment: Nematicidal activity against Meloidogyne incognita (root-knot nematode) assessed as cumulative percentage of egg hatching at 25 degC at 1000 umol/L on day 3 (SDW control = 0.57 +/- 0.37%); outline: as §1
Meloidogyne incognita [15] = experiment: Nematicidal activity against Meloidogyne incognita (root-knot nematode) assessed as cumulative percentage of egg hatching at 25 degC at 2000 umol/L on day 14 (SDW control = 35.77 +/- 4.48%); outline: as §1
Meloidogyne incognita [16] = experiment: Nematicidal activity against Meloidogyne incognita (root-knot nematode) assessed as cumulative percentage of egg hatching at 25 degC at 2000 umol/L on day 3 (SDW control = 0.57 +/- 0.37%); outline: as §1
Meloidogyne incognita [17] = experiment: Nematicidal activity against second-stage juvenile of Meloidogyne incognita (root-knot nematode) assessed as mortality at 25 degC at 2000 umol/L after 12 hr (reference value: 1.79 to 3.30%)
Meloidogyne incognita [18] = experiment: Nematicidal activity against second-stage juvenile of Meloidogyne incognita (root-knot nematode) assessed as mortality at 25 degC at 1000 umol/L after 12 hr (reference value: 1.79 to 3.30%)

Compound: CCCC(=O)O [BUTYRIC ACID]
- mortality at 1000 µM (Meloidogyne incognita [1]): 2.34%
- mortality at 100 µM (Meloidogyne incognita [2]): 2.55%
- Activity (Meloidogyne incognita [3]): 20.37%
- Activity (Meloidogyne incognita [4]): 7.87%
- Activity (Meloidogyne incognita [5]): 17.17%
- mortality at 2000 µM (Meloidogyne incognita [6]): 3.28%
- Activity (Meloidogyne incognita [7]): 4.47%
- Activity (Meloidogyne incognita [8]): 21.47%
- Activity (Meloidogyne incognita [9]): 14.13%
- Activity (Meloidogyne incognita [10]): 1.6%
- mortality at 100 µM (Meloidogyne incognita [11]): 2.91%
- Activity (Meloidogyne incognita [12]): 13.9%
- Activity (Meloidogyne incognita [13]): 6.7%
- Activity (Meloidogyne incognita [14]): 2%
- Activity (Meloidogyne incognita [15]): 8.17%
- Activity (Meloidogyne incognita [16]): 0.67%
- mortality at 2000 µM (Meloidogyne incognita [17]): 3.23%
- mortality at 1000 µM (Meloidogyne incognita [18]): 3.34%

Compound: CCCCCCCC/C=C\CCCCCCCC(=O)O [OLEIC ACID]
- mortality at 1000 µM (Meloidogyne incognita [1]): 2.42%
- mortality at 100 µM (Meloidogyne incognita [2]): 3.54%
- Activity (Meloidogyne incognita [3]): 24.93%
- Activity (Meloidogyne incognita [4]): 6.03%
- Activity (Meloidogyne incognita [5]): 18.53%
- mortality at 2000 µM (Meloidogyne incognita [6]): 4.58%
- Activity (Meloidogyne incognita [7]): 7.47%
- Activity (Meloidogyne incognita [8]): 25.57%
- Activity (Meloidogyne incognita [9]): 21.8%
- Activity (Meloidogyne incognita [10]): 1.47%
- mortality at 100 µM (Meloidogyne incognita [11]): 3.54%
- Activity (Meloidogyne incognita [12]): 16.6%
- Activity (Meloidogyne incognita [13]): 6.07%
- Activity (Meloidogyne incognita [14]): 0.67%
- Activity (Meloidogyne incognita [15]): 16.53%
- Activity (Meloidogyne incognita [16]): 1.23%
- mortality at 2000 µM (Meloidogyne incognita [17]): 4.49%
- mortality at 1000 µM (Meloidogyne incognita [18]): 4.52%

Compound: CCCCCCCCCCCCCCCC(=O)O [PALMITIC ACID]
- mortality at 1000 µM (Meloidogyne incognita [1]): 3.03%
- mortality at 100 µM (Meloidogyne incognita [2]): 3.33%
- Activity (Meloidogyne incognita [3]): 22.3%
- Activity (Meloidogyne incognita [4]): 2.8%
- Activity (Meloidogyne incognita [5]): 9.53%
- mortality at 2000 µM (Meloidogyne incognita [6]): 4.91%
- Activity (Meloidogyne incognita [7]): 6.63%
- Activity (Meloidogyne incognita [8]): 13.4%
- Activity (Meloidogyne incognita [9]): 20.17%
- Activity (Meloidogyne incognita [10]): 1.13%
- mortality at 100 µM (Meloidogyne incognita [11]): 3.36%
- Activity (Meloidogyne incognita [12]): 15.07%
- Activity (Meloidogyne incognita [13]): 5.73%
- Activity (Meloidogyne incognita [14]): 0.23%
- Activity (Meloidogyne incognita [15]): 17.23%
- Activity (Meloidogyne incognita [16]): 0.7%
- mortality at 2000 µM (Meloidogyne incognita [17]): 5.44%
- mortality at 1000 µM (Meloidogyne incognita [18]): 6.71%

Compound: CCCCCCCC(=O)O [OCTANOIC ACID]
- mortality at 1000 µM (Meloidogyne incognita [1]): 1.08%
- mortality at 100 µM (Meloidogyne incognita [2]): 1.65%
- Activity (Meloidogyne incognita [3]): 30.93%
- Activity (Meloidogyne incognita [4]): 9.03%
- Activity (Meloidogyne incognita [5]): 16.87%
- mortality at 2000 µM (Meloidogyne incognita [6]): 56.4%
- Activity (Meloidogyne incognita [8]): 21%
- Activity (Meloidogyne incognita [9]): 15.07%
- Activity (Meloidogyne incognita [10]): 2.3%
- mortality at 100 µM (Meloidogyne incognita [11]): 40.5%
- Activity (Meloidogyne incognita [12]): 23.63%
- Activity (Meloidogyne incognita [13]): 8.6%
- Activity (Meloidogyne incognita [14]): 2.6%
- Activity (Meloidogyne incognita [15]): 13.07%
- Activity (Meloidogyne incognita [16]): 0.73%
- mortality at 2000 µM (Meloidogyne incognita [17]): 49.9%
- mortality at 1000 µM (Meloidogyne incognita [18]): 65.6%

Compound: CCCCCCCCCC(=O)O [DECANOIC ACID]
- mortality at 1000 µM (Meloidogyne incognita [1]): 1.63%
- mortality at 100 µM (Meloidogyne incognita [2]): 2.01%
- Activity (Meloidogyne incognita [3]): 25.93%
- Activity (Meloidogyne incognita [4]): 4.77%
- Activity (Meloidogyne incognita [5]): 11.5%
- mortality at 2000 µM (Meloidogyne incognita [6]): 61%
- Activity (Meloidogyne incognita [7]): 2.07%
- Activity (Meloidogyne incognita [8]): 16.4%
- Activity (Meloidogyne incognita [9]): 7.1%
- Activity (Meloidogyne incognita [10]): 0.43%
- mortality at 100 µM (Meloidogyne incognita [11]): 5.16%
- Activity (Meloidogyne incognita [12]): 19.57%
- Activity (Meloidogyne incognita [13]): 4.73%
- Activity (Meloidogyne incognita [14]): 0.97%
- Activity (Meloidogyne incognita [15]): 4.8%
- Activity (Meloidogyne incognita [16]): 0.23%
- mortality at 2000 µM (Meloidogyne incognita [17]): 25.2%
- mortality at 1000 µM (Meloidogyne incognita [18]): 16.9%

Compound: CCCCCCCCCCCCCC(=O)O [MYRISTIC ACID]
- mortality at 1000 µM (Meloidogyne incognita [1]): 1.57%
- mortality at 100 µM (Meloidogyne incognita [2]): 1.31%
- Activity (Meloidogyne incognita [3]): 27.67%
- Activity (Meloidogyne incognita [4]): 1.47%
- Activity (Meloidogyne incognita [5]): 12.93%
- mortality at 2000 µM (Meloidogyne incognita [6]): 3.76%
- Activity (Meloidogyne incognita [7]): 1.53%
- Activity (Meloidogyne incognita [8]): 23.97%
- Activity (Meloidogyne incognita [9]): 20%
- Activity (Meloidogyne incognita [10]): 1.8%
- mortality at 100 µM (Meloidogyne incognita [11]): 2.46%
- Activity (Meloidogyne incognita [12]): 18.4%
- Activity (Meloidogyne incognita [13]): 8.87%
- Activity (Meloidogyne incognita [14]): 0.37%
- Activity (Meloidogyne incognita [15]): 12%
- Activity (Meloidogyne incognita [16]): 0.27%
- mortality at 2000 µM (Meloidogyne incognita [17]): 2.11%
- mortality at 1000 µM (Meloidogyne incognita [18]): 2.29%

Compound: CCCCCCCCCCCC(=O)O [DODECANOATE]
- mortality at 1000 µM (Meloidogyne incognita [1]): 2.46%
- mortality at 100 µM (Meloidogyne incognita [2]): 1.22%
- Activity (Meloidogyne incognita [3]): 27.1%
- Activity (Meloidogyne incognita [4]): 12.7%
- Activity (Meloidogyne incognita [5]): 20.37%
- mortality at 2000 µM (Meloidogyne incognita [6]): 41.3%
- Activity (Meloidogyne incognita [7]): 7.57%
- Activity (Meloidogyne incognita [8]): 24.17%
- Activity (Meloidogyne incognita [9]): 20.77%
- Activity (Meloidogyne incognita [10]): 0.5%
- mortality at 100 µM (Meloidogyne incognita [11]): 15.8%
- Activity (Meloidogyne incognita [12]): 20.1%
- Activity (Meloidogyne incognita [13]): 4.73%
- Activity (Meloidogyne incognita [14]): 3.67%
- Activity (Meloidogyne incognita [15]): 17.47%
- Activity (Meloidogyne incognita [16]): 1.6%
- mortality at 2000 µM (Meloidogyne incognita [17]): 38%
- mortality at 1000 µM (Meloidogyne incognita [18]): 21.3%

Compound: CCCCC/C=C\C/C=C\CCCCCCCC(=O)O [LINOLEIC ACID]
- mortality at 1000 µM (Meloidogyne incognita [1]): 3.3%
- mortality at 100 µM (Meloidogyne incognita [2]): 3.12%
- Activity (Meloidogyne incognita [3]): 37.97%
- Activity (Meloidogyne incognita [4]): 6.6%
- Activity (Meloidogyne incognita [5]): 20.43%
- mortality at 2000 µM (Meloidogyne incognita [6]): 5.1%
- Activity (Meloidogyne incognita [7]): 2.3%
- Activity (Meloidogyne incognita [8]): 29.47%
- Activity (Meloidogyne incognita [9]): 11.33%
- Activity (Meloidogyne incognita [10]): 0.33%
- mortality at 100 µM (Meloidogyne incognita [11]): 3.72%
- Activity (Meloidogyne incognita [12]): 29.8%
- Activity (Meloidogyne incognita [13]): 6.17%
- Activity (Meloidogyne incognita [14]): 0.13%
- Activity (Meloidogyne incognita [15]): 5.87%
- Activity (Meloidogyne incognita [16]): 0.33%
- mortality at 2000 µM (Meloidogyne incognita [17]): 3.41%
- mortality at 1000 µM (Meloidogyne incognita [18]): 4.72%

Compound: CCCCCC(=O)O [HEXANOATE]
- mortality at 1000 µM (Meloidogyne incognita [1]): 2.29%
- mortality at 100 µM (Meloidogyne incognita [2]): 0.39%
- Activity (Meloidogyne incognita [3]): 15.97%
- Activity (Meloidogyne incognita [4]): 7.67%
- Activity (Meloidogyne incognita [5]): 16.67%
- mortality at 2000 µM (Meloidogyne incognita [6]): 4.44%
- Activity (Meloidogyne incognita [7]): 6.4%
- Activity (Meloidogyne incognita [8]): 21.2%
- Activity (Meloidogyne incognita [9]): 19.67%
- Activity (Meloidogyne incognita [10]): 0.87%
- mortality at 100 µM (Meloidogyne incognita [11]): 1.5%
- Activity (Meloidogyne incognita [12]): 9.57%
- Activity (Meloidogyne incognita [13]): 2.97%
- Activity (Meloidogyne incognita [14]): 2.77%
- Activity (Meloidogyne incognita [15]): 14.4%
- Activity (Meloidogyne incognita [16]): 0.8%
- mortality at 2000 µM (Meloidogyne incognita [17]): 2.02%
- mortality at 1000 µM (Meloidogyne incognita [18]): 1.09%

Reference: ChEMBL document CHEMBL3045708, “Potential antagonistic effects of nine natural fatty acids against Meloidogyne incognita” (2012)
